Data: article PMC7042484 (Redox Biology, 2020)

Tests used:
[1] = biological target: xanthine oxidase (Bos taurus, UniProt P80457); test: Xanthine Oxidase assay; format: biochemical; details: 100 μM compound, hypoxanthine, Amplex Red/peroxidase
Method in brief: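 Compound (100 μM) with xanthine oxidase, 100 μM Amplex Red, 0.4 U/mL horseradish peroxidase and 0.2 mM hypoxanthine. 15 min at 37 °C; H2O2-derived resorufin read by fluorescence, ex 530/em 590 nm.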

[2] = biological target: T1, human NOX4 (Homo sapiens, UniProt Q9NPH5); test: Initial evaluation on NOX4 membrane preparations; format: biochemical; details: for inhibition of NOX4 (in words): 100 μM compound, membranes
T1 sequence (Q9NPH5 1-578): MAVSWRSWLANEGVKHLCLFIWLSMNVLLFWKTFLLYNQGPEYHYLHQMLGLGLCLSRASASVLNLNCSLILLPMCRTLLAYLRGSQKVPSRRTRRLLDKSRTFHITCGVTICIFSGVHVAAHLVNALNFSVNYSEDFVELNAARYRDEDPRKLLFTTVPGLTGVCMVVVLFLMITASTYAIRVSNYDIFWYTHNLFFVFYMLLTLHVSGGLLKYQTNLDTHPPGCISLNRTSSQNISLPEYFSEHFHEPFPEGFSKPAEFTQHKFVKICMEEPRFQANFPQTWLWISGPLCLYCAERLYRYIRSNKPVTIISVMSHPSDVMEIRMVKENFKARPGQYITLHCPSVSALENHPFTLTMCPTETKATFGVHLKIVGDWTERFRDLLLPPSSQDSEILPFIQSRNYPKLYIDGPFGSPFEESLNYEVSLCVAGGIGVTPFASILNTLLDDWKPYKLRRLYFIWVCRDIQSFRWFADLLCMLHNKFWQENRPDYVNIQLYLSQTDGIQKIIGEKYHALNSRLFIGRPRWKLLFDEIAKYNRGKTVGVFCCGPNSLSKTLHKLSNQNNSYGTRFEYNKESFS
T1 sequence (P13498 2-195 partner limits assumed): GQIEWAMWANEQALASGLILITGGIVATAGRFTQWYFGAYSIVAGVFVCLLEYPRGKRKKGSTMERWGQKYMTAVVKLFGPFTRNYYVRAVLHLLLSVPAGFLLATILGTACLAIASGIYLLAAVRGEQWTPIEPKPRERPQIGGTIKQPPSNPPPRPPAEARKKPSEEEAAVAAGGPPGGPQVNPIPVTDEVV
Method in brief: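 NOX4-p22 membranes from transfected HEK293 EBNA-1 cells, compound 100 μM, 10 min preincubation at 4 °C in PBS. Amplex Red: 100 μg membranes, 12.5 μM Amplex Red, 0.02 U/ml HRP, 40 μM FAD, started with 40 μM NADPH, ex 572/em 583 nm. CBA: 50 μg membranes, 20 μM FAD, then 200 μM coumarin boronic acid and 50 μM NADPH, ex 320/em 430 nm.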

[3] = biological target: T2, human NOX2 (Homo sapiens, UniProt P04839); test: MCLA assay on NOX2 membranes; format: biochemical; details: 100 μM compound
T2 sequence (P04839 2-570 limits assumed): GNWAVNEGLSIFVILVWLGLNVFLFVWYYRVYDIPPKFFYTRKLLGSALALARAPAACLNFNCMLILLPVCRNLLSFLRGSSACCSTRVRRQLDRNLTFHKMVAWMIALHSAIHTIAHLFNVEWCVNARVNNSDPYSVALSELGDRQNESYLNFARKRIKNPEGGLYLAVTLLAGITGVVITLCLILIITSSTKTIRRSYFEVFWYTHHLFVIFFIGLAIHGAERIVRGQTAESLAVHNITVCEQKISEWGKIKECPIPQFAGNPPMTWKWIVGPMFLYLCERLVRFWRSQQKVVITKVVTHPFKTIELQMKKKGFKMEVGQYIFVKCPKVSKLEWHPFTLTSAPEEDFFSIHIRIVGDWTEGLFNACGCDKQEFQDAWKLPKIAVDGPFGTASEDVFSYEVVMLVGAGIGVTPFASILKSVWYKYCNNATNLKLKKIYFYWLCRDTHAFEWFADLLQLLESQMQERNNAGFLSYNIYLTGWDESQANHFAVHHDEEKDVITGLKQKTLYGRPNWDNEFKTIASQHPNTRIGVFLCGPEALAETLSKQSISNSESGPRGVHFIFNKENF
T2 sequence (P13498 2-195 partner limits assumed): T1 sequence (P13498 2-195 partner limits assumed)

[4] = biological target: T3, bacterial NOX5 (Cylindrospermum stagnale, UniProt K9WT99); test: MCLA assay on NOX5 membranes; format: biochemical; details: 100 μM compound, MCLA assay
T3 sequence (K9WT99 1-693): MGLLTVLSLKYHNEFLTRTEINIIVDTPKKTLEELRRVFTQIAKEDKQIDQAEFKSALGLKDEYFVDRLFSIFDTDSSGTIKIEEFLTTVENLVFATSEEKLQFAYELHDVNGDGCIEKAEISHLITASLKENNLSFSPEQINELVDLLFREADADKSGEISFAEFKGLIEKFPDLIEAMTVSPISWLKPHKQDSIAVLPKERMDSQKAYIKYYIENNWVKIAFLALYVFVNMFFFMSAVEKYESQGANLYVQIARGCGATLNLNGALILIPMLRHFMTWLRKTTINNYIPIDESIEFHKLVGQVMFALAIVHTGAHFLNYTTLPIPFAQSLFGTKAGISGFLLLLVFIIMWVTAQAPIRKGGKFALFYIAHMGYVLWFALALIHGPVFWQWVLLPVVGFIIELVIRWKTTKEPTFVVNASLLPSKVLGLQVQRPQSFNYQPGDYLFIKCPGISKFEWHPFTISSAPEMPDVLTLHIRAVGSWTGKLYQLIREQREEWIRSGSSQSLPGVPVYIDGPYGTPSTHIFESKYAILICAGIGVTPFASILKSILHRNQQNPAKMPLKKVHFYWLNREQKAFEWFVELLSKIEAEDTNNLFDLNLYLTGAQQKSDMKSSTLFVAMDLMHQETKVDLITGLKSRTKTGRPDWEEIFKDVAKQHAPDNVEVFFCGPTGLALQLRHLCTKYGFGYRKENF
Method in brief: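 E. coli membranes carrying FLAG-(His)8-SUMO-tagged C. stagnale NOX5, 12 μg, in PBS with 1 mM CaCl2, 0.5 μM FAD and 1 μM MCLA. Compound (100 μM single point, or concentration series) 10 min at 25 °C. Started with 200 μM NADPH; chemiluminescence read. Membranes lacking NOX5 set noise level. IC50 by sigmoidal fit, % of untreated control.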

[5] = Amplex Red/peroxidase assay in the absence of a NOX enzyme; details: 100 μM compound, no NOX enzyme, NADPH present
Method in brief: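 Compound (100 μM) added to the Amplex Red/horseradish peroxidase H2O2 read-out with NADPH present but no NOX membranes, to probe reagent interference. Resorufin fluorescence read on a plate reader.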

[6] = MCLA auto-oxidation assay; details: 100 μM compound
[7] = tested on: NOXs; test: Initial evaluation of NOX inhibitors, isoform not specified; format: biochemical; details: 100 μM compound
[8] = NADH-PMS superoxide-scavenging assay; details: 100 μM compound, PMS-NADH/nitroblue tetrazolium
Method in brief: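 Non-enzymatic superoxide generation in 16 mM Tris-HCl pH 8.0 with 80 μM nitroblue tetrazolium and 70 μM NADH plus compound (100 μM). Started with 5 μM phenazine methosulfate; 5 min at 25 °C; A560. SOD as positive control; lower absorbance than the negative control scored as scavenging.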

[9] = biological target: T3, bacterial NOX5; test: Initial evaluation on NOX5 membrane preparations; format: biochemical; details: for inhibition of NOX5 (in words): 100 μM compound, membranes
[10] = tested on: wild-type NOX5 dehydrogenase domain; test: Thermal shift analysis on purified NOX5 dehydrogenase domain; format: binding, Cylindrospermum stagnale; details: inflection temperature Ti, 35–95 °C
Method in brief: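 Wild-type purified NOX5 dehydrogenase domain, with or without ligand, heated from 35 °C to 95 °C over 3 min on a Tycho system; inflection temperature (Ti) determined.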

[11] = biological target: T2, human NOX2; test: Initial evaluation on NOX2 membrane preparations; format: biochemical; details: for inhibition of NOX2 (in words): 100 μM compound, membranes
[12] = biological target: T4, wild-type dehydrogenase domain of bacterial NOX5 (Cylindrospermum stagnale, UniProt K9WT99); test: NADPH-depletion assay on purified wild-type NOX5 dehydrogenase domain; format: biochemical
T4 sequence (K9WT99 413-693): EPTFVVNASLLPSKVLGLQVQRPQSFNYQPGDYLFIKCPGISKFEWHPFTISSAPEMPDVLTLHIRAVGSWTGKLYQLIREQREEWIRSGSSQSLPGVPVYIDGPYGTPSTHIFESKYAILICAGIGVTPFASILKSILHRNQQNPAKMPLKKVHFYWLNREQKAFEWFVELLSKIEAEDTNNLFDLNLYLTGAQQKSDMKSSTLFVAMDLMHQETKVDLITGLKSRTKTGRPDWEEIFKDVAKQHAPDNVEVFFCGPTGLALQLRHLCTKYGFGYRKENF

[13] = biological target: T5, wild-type dehydrogenase domain of NOX5 (Cylindrospermum stagnale, UniProt K9WT99); test: Microscale thermophoresis binding assay on purified NOX5 dehydrogenase domain
T5 sequence (K9WT99 413-693): T4 sequence (K9WT99 413-693)
Method in brief: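 Microscale thermophoresis with fluorescently labelled wild-type NOX5 dehydrogenase domain (~200 nM). Ligand given as 16 serial dilutions up to 6.4 mM in 50 mM Hepes, 240 mM NaCl, 0.5% glycerol, 250 μM FAD, 0.1% pluronic acid, pH 7.5. Incubated 10 min at 25 °C; recorded at 25 °C, red channel. Kd from binding isotherms, triplicate, standard deviation.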

xanthine oxidase, sequence (P80457 whole entry): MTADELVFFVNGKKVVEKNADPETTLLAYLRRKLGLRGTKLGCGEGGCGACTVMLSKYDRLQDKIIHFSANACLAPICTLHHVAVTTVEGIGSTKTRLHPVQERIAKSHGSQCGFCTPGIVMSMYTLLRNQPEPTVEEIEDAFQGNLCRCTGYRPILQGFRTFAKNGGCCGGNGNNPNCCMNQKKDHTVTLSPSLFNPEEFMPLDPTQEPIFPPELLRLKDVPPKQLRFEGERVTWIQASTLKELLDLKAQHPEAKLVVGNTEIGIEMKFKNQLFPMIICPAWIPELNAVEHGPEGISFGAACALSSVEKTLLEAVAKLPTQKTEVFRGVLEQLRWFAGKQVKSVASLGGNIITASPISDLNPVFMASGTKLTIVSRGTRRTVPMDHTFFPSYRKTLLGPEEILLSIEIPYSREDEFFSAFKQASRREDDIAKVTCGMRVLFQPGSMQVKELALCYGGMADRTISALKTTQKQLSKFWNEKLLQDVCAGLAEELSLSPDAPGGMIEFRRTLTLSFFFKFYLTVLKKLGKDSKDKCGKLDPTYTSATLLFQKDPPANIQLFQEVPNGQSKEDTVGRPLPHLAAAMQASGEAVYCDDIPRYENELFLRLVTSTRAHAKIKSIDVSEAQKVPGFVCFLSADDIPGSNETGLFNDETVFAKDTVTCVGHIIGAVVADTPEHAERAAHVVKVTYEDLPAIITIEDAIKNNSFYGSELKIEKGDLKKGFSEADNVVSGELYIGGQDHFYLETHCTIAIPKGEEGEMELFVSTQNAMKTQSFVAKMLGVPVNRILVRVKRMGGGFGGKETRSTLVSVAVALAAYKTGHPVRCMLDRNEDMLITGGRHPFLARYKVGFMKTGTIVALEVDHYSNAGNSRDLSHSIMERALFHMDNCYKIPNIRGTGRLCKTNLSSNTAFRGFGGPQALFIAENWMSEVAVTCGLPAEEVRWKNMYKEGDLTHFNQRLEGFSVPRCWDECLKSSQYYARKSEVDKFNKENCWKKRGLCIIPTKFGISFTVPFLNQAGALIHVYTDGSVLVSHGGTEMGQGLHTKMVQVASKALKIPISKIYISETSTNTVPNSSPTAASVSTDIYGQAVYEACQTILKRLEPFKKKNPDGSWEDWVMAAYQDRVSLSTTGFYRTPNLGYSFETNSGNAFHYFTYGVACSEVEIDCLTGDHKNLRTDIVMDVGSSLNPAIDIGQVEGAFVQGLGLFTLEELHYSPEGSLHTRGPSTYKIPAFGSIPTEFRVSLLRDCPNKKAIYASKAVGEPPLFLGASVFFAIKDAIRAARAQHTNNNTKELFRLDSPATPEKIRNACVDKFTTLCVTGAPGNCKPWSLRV

| inhibition of the hydrogen peroxide-producing activity of xanthine oxidase [1] | SMILES | inhibition of NOX4 (in words) [2] | interference with MCLA auto-oxidation [6] | superoxide scavenging [8] | inhibition of NOX5 (in words) [9] | further results |
| --- | --- | --- | --- | --- | --- | --- |
| powerful inhibitions | CN(C)c1cccc(-c2c3c(=O)n(-c4ccccc4Cl)[nH]c3cc(=O)n2C)c1 [GKT137831] | strong NOX4 inhibitors | substantial interference | – | – | inhibition of NOX2 with MCLA (in words) [3]: moderately active; inhibition of NOX5 with the MCLA-based protocol (in words) [4]: moderately active; interference on the Amplex Red/peroxidase assay [5]: substantial interference |
| powerful inhibitions | CN(C)CCCN1c2ccccc2Sc2ccccc21 [promazine] | – | – | – | – | – |
| powerful inhibitions | OCCN1CCN(CCCN2c3ccccc3Sc3ccc(C(F)(F)F)cc32)CC1 [fluphenazine] | – | – | mild scavenging activities | – | – |
| powerful inhibitions | OCCN1CCN(CCCN2c3ccccc3Sc3ccc(Cl)cc32)CC1 [perphenazine] | – | – | mild scavenging activities | – | – |

Second part, the molecule before the results:

| SMILES | inhibition of the hydrogen peroxide-producing activity of xanthine oxidase [1] | inhibition of NOX4 (in words) [2] | interference with MCLA auto-oxidation [6] | superoxide scavenging [8] | inhibition of NOX5 (in words) [9] | further results |
| --- | --- | --- | --- | --- | --- | --- |
| CC1=NN(c2ccccc2)CC1 [3-methyl-1-phenyl-2-pyrazoline] | powerful inhibitions | – | – | – | – | – |
| O=c1[nH]c2ccccc2c2ccccc12 [phenanthridinone, 6(5H)-phenanthridinone] | – | – | – | mild scavenging activities | – | pattern of NOX inhibition (in words) [7]: assay-dependent inhibitory activities |
| CC1=CC(=O)c2c(O)cccc2C1=O [plumbagin] | – | – | – | – | – | pattern of NOX inhibition (in words) [7]: assay-dependent inhibitory activities |
| CC1=C(O)C(=O)C=C2C1=CC=C1[C@@]2(C)CC[C@@]2(C)[C@@H]3C[C@](C)(C(=O)O)CC[C@]3(C)CC[C@]12C [celastrol] | powerful inhibitions | full | interfered with the MCLA auto-oxidation | – | full | stabilising effect in thermal shift analysis [10]: lack of any stabilising effect; inhibition of NOX2 (in words) [11]: full |
| O=c1c2ccccc2[se]n1-c1ccccc1 [ebselen] | powerful inhibitions | full | substantial interference | – | full | stabilising effect in thermal shift analysis [10]: lack of any stabilising effect; inhibition of NOX2 (in words) [11]: full; interference on the Amplex Red/peroxidase assay [5]: substantial interference |
| Cc1ccc(C(=O)Nc2ccc(S(=O)(=O)O)c3cc(S(=O)(=O)O)cc(S(=O)(=O)O)c23)cc1NC(=O)c1cccc(NC(=O)Nc2cccc(C(=O)Nc3cc(C(=O)Nc4ccc(S(=O)(=O)O)c5cc(S(=O)(=O)O)cc(S(=O)(=O)O)c45)ccc3C)c2)c1 [suramin] | – | full | – | strong superoxide scavenger | full | stabilising effect in thermal shift analysis [10]: lack of any stabilising effect; inhibition of NOX2 (in words) [11]: full; Ki [12]: 0.39 ± 0.05 µM; Kd [13]: 52.2 ± 1.1 µM |
| CC(C)c1c(C(=O)Nc2ccccc2)c(-c2ccccc2)c(-c2ccc(F)cc2)n1CC[C@@H](O)C[C@@H](O)CC(=O)O [Atorvastatin] | – | – | – | – | – | inhibition at 100 µM ([9]; read-out: inhibition of NOX5): ~50% |
| C1CCC(C(CC2CCCCN2)C2CCCCC2)CC1 (stereo not shown) [perhexiline] | – | – | interfered with the MCLA auto-oxidation | – | not against NOX5 | inhibition at 100 µM ([2]; read-out: inhibition of NOX4): 40 to 70%; inhibition at 100 µM ([11]; read-out: inhibition of NOX2): 40 to 70% |
